Results as given in PMC6926016 (Proceedings of the National Academy of Sciences of the …, 2019).

How the values were obtained:
Assay type in all cases: cell-based
Conditions in all cases: Ca2+ assay
dog TRPA1 = dog TRPA1 (Canis lupus familiaris, UniProt A0A8I3Q1Q7); test: Calcium influx assay, dog TRPA1
How it was run: (§1)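 TRPA1 orthologue cDNAs in pcDNA3.1 Hygro, transiently transfected, each construct tested in at least 2 independent transfections. Fluorescence Ca2+ influx (RFU) read in Hanks balanced salt solution with 1.26 mM Ca2+ and 1.0 mM Mg2+.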

guinea pig TRPA1 = guinea pig TRPA1 (Cavia porcellus, UniProt H0VJD1); test: Calcium influx assay, guinea pig TRPA1
How it was run: as §1

rat TRPA1 = rat TRPA1 (Rattus norvegicus, UniProt Q6RI86); test: Calcium influx assay, rat TRPA1
How it was run: as §1

chicken TRPA1 = test: Calcium influx assay, chicken TRPA1
How it was run: as §1

human TRPA1 = human TRPA1 (Homo sapiens, UniProt O75762); test: Calcium influx assay in HEK-293F cells transiently expressing human TRPA1
Chain of human TRPA1 (O75762 whole entry): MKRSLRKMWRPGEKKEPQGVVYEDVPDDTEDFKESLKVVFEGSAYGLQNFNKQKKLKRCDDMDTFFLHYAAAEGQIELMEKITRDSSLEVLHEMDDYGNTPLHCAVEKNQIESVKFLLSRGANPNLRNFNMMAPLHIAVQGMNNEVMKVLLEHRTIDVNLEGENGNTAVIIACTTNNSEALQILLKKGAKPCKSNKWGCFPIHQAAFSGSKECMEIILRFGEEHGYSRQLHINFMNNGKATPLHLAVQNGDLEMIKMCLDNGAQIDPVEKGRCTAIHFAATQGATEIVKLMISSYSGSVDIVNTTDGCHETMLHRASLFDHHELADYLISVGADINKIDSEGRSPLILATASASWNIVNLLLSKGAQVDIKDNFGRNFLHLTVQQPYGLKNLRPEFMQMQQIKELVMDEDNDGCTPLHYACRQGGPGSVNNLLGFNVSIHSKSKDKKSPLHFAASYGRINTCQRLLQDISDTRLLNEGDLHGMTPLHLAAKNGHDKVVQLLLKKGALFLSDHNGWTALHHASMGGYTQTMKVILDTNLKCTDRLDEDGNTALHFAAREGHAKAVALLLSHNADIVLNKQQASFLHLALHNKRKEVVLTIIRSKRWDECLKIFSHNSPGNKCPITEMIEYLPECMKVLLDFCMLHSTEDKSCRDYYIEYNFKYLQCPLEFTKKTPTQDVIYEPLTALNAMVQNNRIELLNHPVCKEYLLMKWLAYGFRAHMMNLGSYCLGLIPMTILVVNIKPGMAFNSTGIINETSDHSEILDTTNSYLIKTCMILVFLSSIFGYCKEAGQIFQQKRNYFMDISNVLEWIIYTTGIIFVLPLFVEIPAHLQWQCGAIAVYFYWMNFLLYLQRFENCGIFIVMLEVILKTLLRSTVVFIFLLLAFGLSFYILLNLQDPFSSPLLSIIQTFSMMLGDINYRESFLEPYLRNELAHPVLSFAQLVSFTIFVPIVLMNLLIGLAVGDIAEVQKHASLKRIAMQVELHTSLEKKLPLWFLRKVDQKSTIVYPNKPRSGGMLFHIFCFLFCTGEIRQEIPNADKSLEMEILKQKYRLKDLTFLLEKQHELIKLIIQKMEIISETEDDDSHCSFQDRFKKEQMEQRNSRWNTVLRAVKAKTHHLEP

Chain of rat TRPA1 (Q6RI86 whole entry): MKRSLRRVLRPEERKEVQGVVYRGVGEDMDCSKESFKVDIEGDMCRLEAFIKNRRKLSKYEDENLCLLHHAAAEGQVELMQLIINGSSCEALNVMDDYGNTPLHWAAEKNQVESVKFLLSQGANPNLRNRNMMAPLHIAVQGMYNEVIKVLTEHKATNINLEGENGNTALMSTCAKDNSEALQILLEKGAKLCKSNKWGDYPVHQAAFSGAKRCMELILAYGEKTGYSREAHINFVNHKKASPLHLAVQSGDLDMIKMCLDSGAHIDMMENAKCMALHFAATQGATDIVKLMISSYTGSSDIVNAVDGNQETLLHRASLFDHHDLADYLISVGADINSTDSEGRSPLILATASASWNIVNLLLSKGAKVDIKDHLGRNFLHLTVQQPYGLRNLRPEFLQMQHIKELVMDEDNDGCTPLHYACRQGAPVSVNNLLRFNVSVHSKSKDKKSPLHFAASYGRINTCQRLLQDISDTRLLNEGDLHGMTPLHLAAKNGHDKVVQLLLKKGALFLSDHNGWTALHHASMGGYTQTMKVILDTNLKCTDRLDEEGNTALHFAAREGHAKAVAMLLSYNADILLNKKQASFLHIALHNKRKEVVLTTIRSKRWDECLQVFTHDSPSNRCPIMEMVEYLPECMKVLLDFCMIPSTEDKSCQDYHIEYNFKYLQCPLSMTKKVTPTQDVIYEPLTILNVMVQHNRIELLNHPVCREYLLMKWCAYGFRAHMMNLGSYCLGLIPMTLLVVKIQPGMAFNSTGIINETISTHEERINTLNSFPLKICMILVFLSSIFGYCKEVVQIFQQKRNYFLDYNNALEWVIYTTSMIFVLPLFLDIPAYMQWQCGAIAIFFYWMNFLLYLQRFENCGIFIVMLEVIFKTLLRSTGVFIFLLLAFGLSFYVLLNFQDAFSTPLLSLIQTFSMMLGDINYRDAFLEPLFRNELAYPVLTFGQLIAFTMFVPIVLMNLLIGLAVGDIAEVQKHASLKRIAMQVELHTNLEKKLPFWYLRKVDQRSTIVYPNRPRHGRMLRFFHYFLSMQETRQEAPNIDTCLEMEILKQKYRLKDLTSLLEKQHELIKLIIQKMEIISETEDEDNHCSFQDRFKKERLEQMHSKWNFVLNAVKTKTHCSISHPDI
Chain of guinea pig TRPA1 (H0VJD1 1-991): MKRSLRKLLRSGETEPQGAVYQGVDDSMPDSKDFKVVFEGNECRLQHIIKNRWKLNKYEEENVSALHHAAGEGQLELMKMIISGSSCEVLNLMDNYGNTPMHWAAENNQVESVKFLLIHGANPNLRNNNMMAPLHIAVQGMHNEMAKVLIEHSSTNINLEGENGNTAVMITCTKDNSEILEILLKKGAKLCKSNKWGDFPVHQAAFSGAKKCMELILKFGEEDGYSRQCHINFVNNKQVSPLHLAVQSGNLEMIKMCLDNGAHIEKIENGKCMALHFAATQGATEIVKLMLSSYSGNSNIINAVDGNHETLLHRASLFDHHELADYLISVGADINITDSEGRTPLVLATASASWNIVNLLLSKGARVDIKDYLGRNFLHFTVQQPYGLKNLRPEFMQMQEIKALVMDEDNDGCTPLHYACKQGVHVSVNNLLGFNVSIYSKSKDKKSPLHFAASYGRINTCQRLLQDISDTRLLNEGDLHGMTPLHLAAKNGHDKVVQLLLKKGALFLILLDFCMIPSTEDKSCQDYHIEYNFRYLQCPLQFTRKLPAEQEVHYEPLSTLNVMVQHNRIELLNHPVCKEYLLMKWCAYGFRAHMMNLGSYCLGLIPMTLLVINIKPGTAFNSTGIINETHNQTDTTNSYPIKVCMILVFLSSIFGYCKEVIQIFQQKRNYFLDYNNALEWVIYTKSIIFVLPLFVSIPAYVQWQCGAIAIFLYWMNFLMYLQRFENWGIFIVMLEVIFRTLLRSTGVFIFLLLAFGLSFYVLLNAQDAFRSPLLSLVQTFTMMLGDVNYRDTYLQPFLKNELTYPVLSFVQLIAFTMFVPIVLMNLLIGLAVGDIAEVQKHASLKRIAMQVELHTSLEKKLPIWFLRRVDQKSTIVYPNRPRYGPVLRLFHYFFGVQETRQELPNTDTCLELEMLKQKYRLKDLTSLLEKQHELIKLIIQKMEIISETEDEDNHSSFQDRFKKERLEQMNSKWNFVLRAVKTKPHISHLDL
Chain of dog TRPA1 (A0A8I3Q1Q7 1-1118): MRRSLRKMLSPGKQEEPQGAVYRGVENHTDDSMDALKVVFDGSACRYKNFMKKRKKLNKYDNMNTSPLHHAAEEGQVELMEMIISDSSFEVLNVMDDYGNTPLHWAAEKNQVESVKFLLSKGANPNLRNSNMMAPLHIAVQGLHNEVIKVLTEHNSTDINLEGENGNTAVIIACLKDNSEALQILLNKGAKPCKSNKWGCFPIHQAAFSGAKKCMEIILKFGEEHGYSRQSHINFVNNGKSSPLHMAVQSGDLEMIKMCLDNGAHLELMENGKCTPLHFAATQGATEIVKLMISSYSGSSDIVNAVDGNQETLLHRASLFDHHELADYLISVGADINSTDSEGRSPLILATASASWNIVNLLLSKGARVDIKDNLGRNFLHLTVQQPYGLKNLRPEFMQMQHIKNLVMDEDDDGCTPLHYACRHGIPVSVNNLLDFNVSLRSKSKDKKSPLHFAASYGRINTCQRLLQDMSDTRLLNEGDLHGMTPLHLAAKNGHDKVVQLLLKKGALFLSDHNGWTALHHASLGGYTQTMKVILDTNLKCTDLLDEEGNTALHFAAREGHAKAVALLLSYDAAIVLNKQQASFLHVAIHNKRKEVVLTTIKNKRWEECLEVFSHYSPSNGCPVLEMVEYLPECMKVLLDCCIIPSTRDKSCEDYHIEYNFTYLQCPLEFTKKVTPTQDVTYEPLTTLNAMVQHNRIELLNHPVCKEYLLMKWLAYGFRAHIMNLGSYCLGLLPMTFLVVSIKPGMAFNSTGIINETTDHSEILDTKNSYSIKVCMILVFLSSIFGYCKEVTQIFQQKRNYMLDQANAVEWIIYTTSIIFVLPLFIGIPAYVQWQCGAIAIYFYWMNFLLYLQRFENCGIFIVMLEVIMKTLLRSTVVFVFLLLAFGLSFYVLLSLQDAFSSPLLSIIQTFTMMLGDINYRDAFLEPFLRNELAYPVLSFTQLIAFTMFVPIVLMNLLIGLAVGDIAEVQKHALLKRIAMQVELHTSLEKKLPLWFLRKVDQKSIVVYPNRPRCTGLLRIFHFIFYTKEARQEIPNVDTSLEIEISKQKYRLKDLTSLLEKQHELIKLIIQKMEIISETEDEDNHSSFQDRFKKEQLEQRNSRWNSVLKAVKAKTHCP

## C=CCN=C=S [AITC, allyl isothiocyanate]
Dog TRPA1
  activation of dog TRPA1: robust response
Guinea pig TRPA1
  activation of guinea pig TRPA1: robust response
Rat TRPA1
  activation of rat TRPA1: robust response
Chicken TRPA1
  activation of chicken TRPA1: robust response
Human TRPA1; concentration-response, human TRPA1
  Hill slope: 1.4
Human TRPA1; species comparison
  activation of human TRPA1: robust response
